Out of some 290,000 compounds screened, about 1,300 (0.45%) were called active. This is one part of a sample in which actives are shown more often than they occur.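 Rule for the calls: active = inhibition above the mean plus 3 SD of all compounds in the same screening run (cut at about 4.5% in these data); inactive = the rest.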
test system: metallo-beta-lactamase IMP-1 (Pseudomonas aeruginosa); test: inhibition of IMP-1 nitrocefin hydrolysis – biochemical, epi-absorbance readout, Pseudomonas aeruginosa enzyme, primary screen (AID 1556); settings: purified IMP-1, nitrocefin hydrolysis, epi-absorbance fluorescence; at 5.6 µM; stronger effect = higher value;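 note: 0% = IMP-1 with DMSO and 100% = DMSO wells lacking enzyme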
In short: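 System: purified IMP-1; amount: IMP-1 0.2 nM before substrate addition; compound: single dose, 5.6 µM; times: 25 °C, 15 min preincubation, 25 min reaction; signal: Epi-absorbance via hydrolysed-nitrocefin quenching of white-plate fluorescence, 480/530 nm, EDTA stop; benchmarks: DMSO with and without IMP-1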

SMILES	inhibition
O=C(O)c1ccc2c3c(cccc13)C(=O)N(OS(=O)(=O)c1ccccc1)C2=O	-1.83% (inactive)
O=C(NCCCc1ccccc1)C(=O)NCC1OCCN1S(=O)(=O)c1ccccc1 (centres undefined)	-6.52% (inactive)
COc1cc(Br)cc(/C=N/c2ncn[nH]2)c1O	7.88% (active)
CC1=C(C(=O)Nc2ccccc2)C(c2ccco2)C(C#N)=C(SCC(N)=O)N1 (centres undefined)	-0.1% (inactive)
Cc1nn(-c2cc(Cl)ccc2N)c(=O)c2ccccc12	-2.53% (inactive)
COc1ccc(C(=O)/C=C/Nc2ccccn2)cc1	5.05% (active)
COc1ccc(N2CCN(S(=O)(=O)c3ccc4c(c3)N(C(C)=O)CCO4)CC2)cc1	-2.08% (inactive)
Cc1cc(Cl)ccc1OCCCC(=O)Nc1cccc(-n2cnnn2)c1	-1.81% (inactive)
O=S(=O)(Cc1cc(Cl)nc(-c2cccnc2)n1)c1ccccc1	0.12% (inactive)
Cc1cc(F)ccc1S(=O)(=O)N1CCCOC1CNC(=O)C(=O)NCCC1=CCCCC1 (centres undefined)	-1.85% (inactive)
COc1cccc(CNS(=O)(=O)c2ccc3c(c2)N(C(C)=O)CCS3)c1	0.57% (inactive)
Oc1c(Cl)cc(Cl)cc1/C=N/c1ncn[nH]1	11.9% (active)
Cc1cc(C)c2cc(CN(Cc3nnnn3Cc3ccc(F)cc3)C3CCCC3)c(=O)[nH]c2c1	6.27% (active)
COc1ccc(C2c3[nH]c4ccccc4c3C[C@H]3C(=O)N(CC(C)C)CC(=O)N23)c(OC)c1 (some centres undefined)	-2.7% (inactive)
Cc1ccc(C2C3=C(Nc4[nH]n(-c5ccccc5)c(=O)c42)c2ccccc2C3=O)cc1 (centres undefined)	-5.01% (inactive)
O=[N+]([O-])c1cc(Cl)cc(/C=N/NC(=S)Nc2cc(S(=O)(=O)N3CCOCC3)ccc2Cl)c1O	-0.24% (inactive)
c1ccc(-c2nccc(-c3ccc(-n4cnc5ccccc54)cc3)n2)nc1	15.8% (active)
Cc1ccc(CNC(=O)C(=O)c2cn(CC(=O)N3CCOCC3)c3ccccc23)cc1	-2.82% (inactive)
Cc1cccn2c(=O)c(/C=C3\SC(=S)N(CC(C)C)C3=O)c(NCCCOC(C)C)nc12	-1.23% (inactive)
COc1ccc(C(=O)NNC(=O)c2cnccn2)cc1[N+](=O)[O-]	5.35% (active)

SMILES	inhibition
COc1ccc(/C=N/Nc2ccccc2C(=O)O)cc1	-1.08% (inactive)
CCc1ccccc1N(CC(=O)NCC1CCCO1)C(=O)CCC(=O)Nc1nccs1 (centres undefined)	-4.39% (inactive)
COc1cc(/C=C2/SC(=S)N(Cc3ccccc3)C2=O)cc(OC)c1O	10% (active)
C=CCn1c(=O)c(C(=O)Nc2ncccc2O)c(O)c2ccccc21	-5.49% (inactive)
CN(C)/N=C/c1cc(Cl)cc([N+](=O)[O-])c1O	4.62% (active)
Oc1ccc(Br)cc1C=Nc1ccc2[nH]ncc2c1	-1.06% (inactive)
Cc1cc(NC(=O)CSc2nnc(Nc3ccccc3F)s2)no1	-0.94% (inactive)
COc1ccccc1C(=O)NNC(=O)CCN1C(=O)/C(=C\c2ccccc2)SC1=S	-0.96% (inactive)
Cc1ccc(-n2ncc3c2CC(C)(C)CC3NC(=O)CCc2cnn(C)c2)cc1 (centres undefined)	-2.72% (inactive)
Cc1ccc(Cn2cc(C(=O)NN)c(=O)c3ccc(F)cc32)cc1	-2.47% (inactive)
Cc1ccc(Oc2nc(-c3ccccn3)nc3ccccc23)cc1	-3.21% (inactive)
Cc1sc2ncn(CC(=O)NCCCC(=O)N(C)Cc3ccccc3)c(=O)c2c1C	-3.46% (inactive)
CCOc1cc(NC(=O)c2cnccn2)c(OCC)cc1NC(=O)c1ccc(C)cc1	-4.22% (inactive)
O=C(Nc1ccccc1-c1nnn(CC(=O)N2CCCc3ccccc32)n1)c1cccc(Cl)c1	-0.16% (inactive)
CCN(CC(=O)Nc1ccc(S(=O)(=O)N2CCCC2)cc1)CC(=O)Nc1cccc(OC)c1	13% (active)
COc1ccc(C2=NS(=O)(=O)N(C)C(C(=O)N3CCCCC3)=C2)cc1	-5.03% (inactive)
O=C(O)CN1C(=O)CC(Cc2ccccc2)C1=O (centres undefined)	4.79% (active)
CC(=O)Nc1ccc(S(=O)(=O)N(C)c2nc3ccccc3nc2Cl)cc1	-0.55% (inactive)
Cc1cc(=O)oc2cc(OCC(=O)Nc3nnc(C4CC4)s3)ccc12	-1.51% (inactive)
Cc1ccc(CNC(=O)C2CCN(S(=O)(=O)c3ccc4nc5c(c(C(=O)O)c4c3)CC(C)CC5)CC2)cc1 (centres undefined)	5.35% (active)

SMILES	inhibition
COc1ccccc1N1CCN(S(=O)(=O)CCNC(=O)c2ccc(OC(C)C)cc2)CC1	-1.73% (inactive)
COc1ccc(-n2c(=O)[nH]c3cc(C(=O)NCCc4ccc(OC)c(OC)c4)ccc3c2=O)c(OC)c1	-0.95% (inactive)
Cc1cccc(C)c1NC(=O)N1CC=C(n2c(=O)[nH]c3ccccc32)CC1	-4.93% (inactive)
COc1ccc(NC(=O)CCN2C(=O)/C(=C/c3ccc4c(c3)OCO4)SC2=S)cc1	-3.16% (inactive)
CCn1c(=S)sc2c(=O)n(CC(=O)Nc3ccc(OC)cc3)c(C)nc21	-1.8% (inactive)
CSCCC(NC(=O)c1ccc(Cl)cc1Cl)C(=O)NNC(=O)c1csc(N2CCOCC2)n1 (centres undefined)	-2.46% (inactive)
COc1ccc(Cl)cc1NC(=O)CCS(=O)(=O)c1cc2c(cc1C)NC(=O)CO2	-3.94% (inactive)
Cc1ccccc1Nc1nnc(SCC(=O)c2cc3ccccc3o2)s1	7.2% (active)
CCCSc1nc2sc3c(c2c(=O)n1-c1ccc(OC)cc1)CCN(C)C3	-1.47% (inactive)
COc1ccc(OC)c(S(=O)(=O)N2CCCC(C(=O)NCCc3ccccc3)C2)c1 (centres undefined)	-0.65% (inactive)
O=C(N/N=C/c1c[nH]c2ccccc12)c1ccccc1O	-3.56% (inactive)
CCOc1ccc(NC(=O)N2CCN(CC)CC2)cc1	-1.66% (inactive)
O=C1c2ccccc2C(=O)N1c1cccc2ccccc12	-2.06% (inactive)
Nc1c(C(=O)c2cccs2)sc2nsc(SCCN3CCCCC3)c12	6.4% (active)
Cc1c(CCC(=O)O)c(=O)oc2cc(OCc3ccc(Br)cc3)ccc12	-4.45% (inactive)
COc1ccc(CC(NC(C)=O)C(=O)NC2CCN(C(=O)C3CC3)CC2)cc1OC (centres undefined)	-2.45% (inactive)
CS(=O)(=O)N1CCN(C(=O)CSc2ccccc2)CC1	-2.52% (inactive)
Cc1oc2c(F)c(F)c(F)c(F)c2c1S(=O)(=O)Nc1cccc(C(F)(F)F)c1	-0.74% (inactive)
CCOc1ccc(N/C=C/C(=O)c2ccccc2)cc1	-2.54% (inactive)

Reference: PubChem BioAssay AID1556 (The Scripps Research Institute Molecular Screening Center, 2009)
